Assay results taken from ChEMBL document CHEMBL1275449, “Potent in vitro antifungal activities of naturally occurring acetylenic acids” (Antimicrob Agents Chemother, 2008).
≈ marks a conversion by molar mass, not a printed value. Calls of active or inactive are those of the source. The calls are words filed in the database; no cut-off is given here.

Tests used:
Trichophyton rubrum [1] = test: Antifungal activity against Trichophyton rubrum ATCC 10218 by CLSI method; assay type: functional, organism-based
How it was run: (§1)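 Growth scraped from 1- to 6-week-old potato dextrose slants and filtered through Miracloth. Diluted in 5% Alamar blue-RPMI 1640 (MOPS pH 7.0) to 2.7 × 10⁴ CFU/ml. Eleven twofold dilutions in duplicate. Fluorescence at 544 nm excitation/590 nm emission read before and after 35°C, 5 days. IC50 fitted from percent growth. MIC taken as no detectable growth; MFC from clear or blue wells plated on PD agar.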

Trichophyton rubrum [2] = test: Antifungal activity against Trichophyton rubrum ATCC MYA-4438 by CLSI method; assay type: functional, organism-based; how it was run: as §1
[3] = tested on: Trichophyton mentagrophytes; test: Antifungal activity against Trichophyton mentagrophytes ATCC 9533 by CLSI method; assay type: functional, organism-based; how it was run: as §1
[4] = tested on: Trichophyton mentagrophytes; test: Antifungal activity against Trichophyton mentagrophytes ATCC MYA-4439 by CLSI method; assay type: functional, organism-based; how it was run: as §1
Cryptococcus neoformans [5] = test: Antifungal activity against Cryptococcus neoformans ATCC 66031 after 72 hrs by CLSI method; assay type: functional, organism-based; conditions: ATCC 66031, 72 h
How it was run: (§2)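 SD broth replaced RPMI because growth in RPMI was poor; other CLSI conditions were kept. Inoculum was 1.5 × 10³ CFU/ml from colonies on SD agar, checked by plating. Twofold serial dilutions (11 concentrations) in 20% DMSO-saline were tested in duplicate. OD530 was read before and after incubation at 35°C for 72 h. Percent growth gave IC50; the MIC is the lowest concentration with no detectable growth.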

Cryptococcus neoformans [6] = test: Antifungal activity against Cryptococcus neoformans ATCC 90113 after 72 hrs by CLSI method; assay type: functional, organism-based; conditions: ATCC 90113, 72 h; how it was run: as §2
Candida tropicalis = test: Antifungal activity against Candida tropicalis ATCC 750 after 48 hrs by CLSI method; assay type: functional, organism-based; conditions: ATCC 750, 48 h
How it was run: (§3)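 Yeast suspensions made from 3-5 colonies off 24-72 h SD agar plates in saline. They were diluted by OD630 standard curve in RPMI 1640 (0.2% dextrose, 0.03% glutamine, 0.165 M MOPS, pH 7.0) to 1.5 × 10³ CFU/ml. Twofold dilutions (11 concentrations, 20% DMSO-saline) run in duplicate. OD530 read before and after 35°C, 48 h. Line values are top test concentrations; no-growth endpoints give MIC/MFC.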

Candida parapsilosis = test: Antifungal activity against Candida parapsilosis ATCC 22019 after 48 hrs by CLSI method; assay type: functional, organism-based; conditions: Lodderomyces parapsilosis, ATCC 22019, 48 h; how it was run: as §3
Pichia kudriavzevii = test: Antifungal activity against Candida krusei ATCC 6258 after 48 hrs by CLSI method; assay type: functional, organism-based; conditions: ATCC 6258, 48 h
How it was run: (§4)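 Candida inocula came from 24–72-h SD agar colonies suspended in saline. They were diluted by OD630 standard curve into RPMI 1640 (0.2% dextrose, 0.03% glutamine, 0.165 M MOPS, pH 7.0) to 1.5 × 10³ CFU/ml. Compounds were run as 11 twofold dilutions in 20% DMSO-saline, in duplicate, at 35°C for 48 h, with OD530 read before and after. Percent growth at the top concentration, IC50, MIC, and MFC (SD agar plating) were derived.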

Nakaseomyces glabratus = test: Antifungal activity against Candida glabrata ATCC 90030 after 48 hrs by CLSI methodCandida glabrata; assay type: functional, organism-based; conditions: ATCC 90030, 48 h; how it was run: as §4
Candida albicans [7] = test: Antifungal activity against Fluconazole resistant Candida albicans clinical isolate 17 after 48 hrs by CLSI method; assay type: functional, organism-based
How it was run: (§5)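 CLSI broth microdilution. Colonies from 24–72 h SD agar suspended in saline and sized by OD630 standard curve. Inoculum 1.5 × 10³ CFU/ml (final) in RPMI 1640 (0.2% dextrose, 0.03% glutamine, 0.165 M MOPS, pH 7.0). Twofold dilutions (11 levels) from 20% DMSO-saline, in duplicate. 35°C for 48 h, OD530 read before and after. IC50 fitted from % growth. MIC: no detectable growth. MFC: subculture onto SD agar.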

Candida albicans [8] = test: Antifungal activity against Fluconazole resistant Candida albicans clinical isolate 1 after 48 hrs by CLSI method; assay type: functional, organism-based; how it was run: as §5
Aspergillus flavus [9] = test: Antifungal activity against Aspergillus flavus ATCC 204304 at 10.8 uM after 48 hrs by CLSI method; assay type: functional, organism-based
Candida albicans [10] = test: Antifungal activity against Candida albicans ATCC 200955 after 48 hrs by CLSI method; assay type: functional, organism-based; conditions: ATCC 200955, 48 h; how it was run: as §5
Aspergillus niger [11] = test: Antifungal activity against Aspergillus niger ATCC 16404 at 10.8 uM after 48 hrs by CLSI method; assay type: functional, organism-based
Candida albicans [12] = test: Antifungal activity against Candida albicans ATCC 90028 after 48 hrs by CLSI method; assay type: functional, organism-based; conditions: ATCC 90028, 48 h; how it was run: as §5
Candida albicans [13] = test: Antifungal activity against Candida albicans ATCC 32354 after 48 hrs by CLSI method; assay type: functional, organism-based; conditions: ATCC 32354, 48 h; how it was run: as §5
Candida albicans [14] = test: Antifungal activity against Candida albicans ATCC 14053 after 48 hrs by CLSI method; assay type: functional, organism-based; conditions: ATCC 14053, 48 h; how it was run: as §5
Candida albicans [15] = test: Antifungal activity against Candida albicans ATCC 60193 after 48 hrs by CLSI method; assay type: functional, organism-based; conditions: ATCC 60193, 48 h; how it was run: as §5
Aspergillus niger [16] = test: Antifungal activity against Aspergillus niger ATCC 16404 after 48 h by CLSI method; conditions: ATCC 16404, 48 h
Aspergillus flavus [17] = test: Antifungal activity against Aspergillus flavus ATCC 204304 after 48 h by CLSI method; conditions: ATCC 204304, 48 h
Aspergillus fumigatus [18] = test: Antifungal activity against Aspergillus fumigatus ATCC 90906 after 48 h by CLSI method; conditions: ATCC 90906, 48 h
Aspergillus fumigatus [19] = test: Antifungal activity against Aspergillus fumigatus ATCC 204305 after 48 h by CLSI method; conditions: ATCC 204305, 48 h

`C[C@@H]1[C@H](O)[C@@H](C)/C=C/C=C/C=C/C=C/C=C/C=C/C=C/[C@H](O[C@@H]2O[C@H](C)[C@@H](O)[C@H](N)[C@@H]2O)C[C@@H]2O[C@](O)(C[C@@H](O)C[C@@H](O)[C@H](O)CC[C@@H](O)C[C@@H](O)CC(=O)O[C@H]1C)C[C@H](O)[C@H]2C(=O)O` [AMPHOTERICIN B] showed an IC50 (Trichophyton rubrum [1]) of 600 nM, an MFC (Trichophyton rubrum [1]) of 1.4 µM (≈ 1.29 µg/mL) and an MIC (Trichophyton rubrum [1]) of 1.4 µM (≈ 1.29 µg/mL). It also gave an IC50 (Trichophyton rubrum [2]) of 600 nM, an MFC (Trichophyton rubrum [2]) of 5.4 µM (≈ 4.99 µg/mL) and an MIC (Trichophyton rubrum [2]) of 1.4 µM (≈ 1.29 µg/mL). The IC50 [3] was 600 nM, the MFC [3] was 2.7 µM (≈ 2.5 µg/mL) and the MIC [3] was 2 µM (≈ 1.85 µg/mL). The IC50 [4] was 900 nM, the MFC [4] was 1.4 µM (≈ 1.29 µg/mL) and the MIC [4] was 1.4 µM (≈ 1.29 µg/mL). For the same compound, the IC50 (Cryptococcus neoformans [5]) was 80 nM, the MFC (Cryptococcus neoformans [5]) was 0.34 µM (≈ 0.314 µg/mL) and the MIC (Cryptococcus neoformans [5]) was 0.34 µM (≈ 0.314 µg/mL). For the same compound, the IC50 (Cryptococcus neoformans [6]) was 300 nM, the MFC (Cryptococcus neoformans [6]) was 0.7 µM (≈ 0.647 µg/mL) and the MIC (Cryptococcus neoformans [6]) was 0.7 µM (≈ 0.647 µg/mL). For the same compound, the IC50 (Candida tropicalis) was 300 nM, the MFC (Candida tropicalis) was 1.4 µM (≈ 1.29 µg/mL) and the MIC (Candida tropicalis) was 1 µM (≈ 0.924 µg/mL). For the same compound, the IC50 (Candida parapsilosis) was 300 nM, the MFC (Candida parapsilosis) was 5.4 µM (≈ 4.99 µg/mL) and the MIC (Candida parapsilosis) was 2 µM (≈ 1.85 µg/mL). It also gave an MFC (Pichia kudriavzevii) of 2.7 µM (≈ 2.5 µg/mL), an MIC (Pichia kudriavzevii) of 2 µM (≈ 1.85 µg/mL) and an IC50 (Nakaseomyces glabratus) of 400 nM. The MFC (Nakaseomyces glabratus) was 1.4 µM (≈ 1.29 µg/mL), the MIC (Nakaseomyces glabratus) was 1.4 µM (≈ 1.29 µg/mL) and the IC50 (Candida albicans [7]) was 200 nM. It also gave an MFC (Candida albicans [7]) of 1.4 µM (≈ 1.29 µg/mL), an MIC (Candida albicans [7]) of 1 µM (≈ 0.924 µg/mL) and an IC50 (Candida albicans [8]) of 200 nM. For the same compound, the MFC (Candida albicans [8]) was 1.4 µM (≈ 1.29 µg/mL), the MIC (Candida albicans [8]) was 1 µM (≈ 0.924 µg/mL) and the Activity (Aspergillus flavus [9]) was “inactive”. For the same compound, the IC50 (Candida albicans [10]) was 600 nM, the MFC (Candida albicans [10]) was 2.7 µM (≈ 2.5 µg/mL) and the MIC (Candida albicans [10]) was 2.7 µM (≈ 2.5 µg/mL). The Activity (Aspergillus niger [11]) was “inactive”, the MFC (Candida albicans [12]) was 1.4 µM (≈ 1.29 µg/mL) and the MIC (Candida albicans [12]) was 1 µM (≈ 0.924 µg/mL). The MFC (Candida albicans [13]) was 1.4 µM (≈ 1.29 µg/mL), the MIC (Candida albicans [13]) was 1 µM (≈ 0.924 µg/mL) and the MFC (Candida albicans [14]) was 1.4 µM (≈ 1.29 µg/mL). It also gave an MIC (Candida albicans [14]) of 1 µM (≈ 0.924 µg/mL), an IC50 (Candida albicans [15]) of 200 nM and an MFC (Candida albicans [15]) of 1.4 µM (≈ 1.29 µg/mL). For the same compound, the MIC (Candida albicans [15]) was 1 µM (≈ 0.924 µg/mL), the IC50 (Aspergillus niger [16]) was 900 nM and the MIC (Aspergillus niger [16]) was 2 µM (≈ 1.85 µg/mL). The IC50 (Aspergillus flavus [17]) was 1500 nM, the MIC (Aspergillus flavus [17]) was 2.7 µM (≈ 2.5 µg/mL) and the IC50 (Aspergillus fumigatus [18]) was 900 nM. It also gave an MFC (Aspergillus fumigatus [18]) of 2.7 µM (≈ 2.5 µg/mL), an MIC (Aspergillus fumigatus [18]) of 1.4 µM (≈ 1.29 µg/mL) and an IC50 (Aspergillus fumigatus [19]) of 1200 nM. For the same compound, the MFC (Aspergillus fumigatus [19]) was 10.8 µM (≈ 9.98 µg/mL) and the MIC (Aspergillus fumigatus [19]) was 2 µM (≈ 1.85 µg/mL).
